For eight compounds, IC50 and Activity results are on record in ChEMBL document CHEMBL4130342, “New semi-synthetic analogs of oleuropein show improved anticancer activity in vitro and in vivo” (Eur J Med Chem, 2017).

Structures are written as SMILES.

Series [1] is described as follows: Antiproliferative activity against human FM3 cells after 72 hrs by MTT reduction assay. Type of series: functional, cell-based. In outline:
(§1)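 MTT reduction assay; adherent lines left to adhere overnight, suspension lines (HL-60, K562) seeded on the day. […] Incubation was 72 h at 37°C, with MTT added for the last 4 h. OD read at 545 nm (reference 690 nm). IC50 from 100(A0-A)/A0=50; means ± SD of 3 independent experiments.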
(In general: Tetrazolium dyes change colour on reduction, which living cells bring about.)

Series [2] relates to HCT-116. Nature of the series: Antiproliferative activity against human HCT116 cells after 72 hrs by MTT reduction assay. The class given is functional, cell-based. To be noted: HCT-116, 72 h. The gist of the method: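 MTT reduction assay; adherent lines left to adhere overnight, suspension lines (HL-60, K562) seeded on the day. Incubation was 72 h at 37°C, with MTT added for the last 4 h.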

In series [3] the test system is HeLa. Nature of the series: Antiproliferative activity against human HeLa cells after 72 hrs by MTT reduction assay. Type of series: functional, cell-based. In outline: as §1
For series [4], the system named is MCF7. In words: Antiproliferative activity against human MCF7 cells after 72 hrs by MTT reduction assay. To be noted: MCF7, 72 h. The class given is functional, cell-based. The gist of the method:
as §1

Series [5] has as its system SK-BR-3. In words: Antiproliferative activity against human SKBR3 cells after 72 hrs by MTT reduction assay. The class given is functional, cell-based. Conditions: SK-BR-3, 72 h. The gist of the method: as §1
Series [6] relates to HL-60. Nature of the series: Antiproliferative activity against human HL60 cells after 72 hrs by MTT reduction assay. Conditions: HL-60, 72 h. The class given is functional, cell-based. The gist of the method: as §1
The subject of series [7] is K562. Nature of the series: Antiproliferative activity against human K562 cells after 72 hrs by MTT reduction assay. Conditions: K562, 72 h. The class given is functional, cell-based. The gist of the method:
as §1

Series [8] has as its system B16-F1. Nature of the series: Antiproliferative activity against mouse B16-F1 cells after 72 hrs by MTT reduction assay. The class given is functional, cell-based. To be noted: B16-F1, 72 h. In outline:
as §1

Series [9] relates to PBMC. In words: Induction of apoptosis in human PBMC at 2 ug/ml after 24 hrs by propidium iodide staining-based flow cytometric method. The class given is cell-based. A general note: Flow cytometry measures light scatter and fluorescence of single cells or particles in a stream.
The test system of series [10] is PBMC. Nature of the series: Induction of apoptosis in human PBMC assessed as early apoptotic cells at 25 ug/ml after 24 hrs by propidium iodide staining-based flow cytometric method (reference value: 0.1%). The class given is cell-based.
Series [11] has as its system PBMC. Nature of the series: Induction of apoptosis in human PBMC assessed as late apoptotic cells at 25 ug/ml after 24 hrs by propidium iodide staining-based flow cytometric method (reference value: 0.6%). The class given is cell-based.
In series [12] the test system is PBMC. Nature of the series: Induction of apoptosis in human PBMC assessed as necrotic cells at 25 ug/ml after 24 hrs by propidium iodide staining-based flow cytometric method (reference value: 1%). The class given is cell-based.
Series [13] has as its system B16-F1. Nature of the series: Induction of apoptosis in mouse B16-F1 cells assessed as early apoptotic cells at 25 ug/ml after 24 hrs by propidium iodide staining-based flow cytometric method (reference value: 0.5%). Type of series: functional.
Series [14] relates to B16-F1. In words: Induction of apoptosis in mouse B16-F1 cells assessed as late apoptotic cells at 25 ug/ml after 24 hrs by propidium iodide staining-based flow cytometric method (reference value: 0.9%). The class given is functional.
Series [15] concerns B16-F1. In words: Induction of apoptosis in mouse B16-F1 cells assessed as necrotic cells at 25 ug/ml after 24 hrs by propidium iodide staining-based flow cytometric method (reference value: 0.4%). The class given is functional.
The test system of series [16] is B16-F1. Nature of the series: Induction of apoptosis in mouse B16-F1 cells assessed as early apoptotic cells at 25 ug/ml after 48 hrs by propidium iodide staining-based flow cytometric method (reference value: 0.2%). Type of series: functional.
Series [17] concerns B16-F1. Nature of the series: Induction of apoptosis in mouse B16-F1 cells assessed as late apoptotic cells at 25 ug/ml after 48 hrs by propidium iodide staining-based flow cytometric method (reference value: 0.5%). The class given is functional.
The subject of series [18] is B16-F1. Nature of the series: Induction of apoptosis in mouse B16-F1 cells assessed as necrotic cells at 25 ug/ml after 48 hrs by propidium iodide staining-based flow cytometric method (reference value: 1%). Type of series: functional.
Series [19] has as its system B16-F1. In words: Induction of apoptosis in mouse B16-F1 cells assessed as early apoptotic cells at 25 ug/ml after 72 hrs by propidium iodide staining-based flow cytometric method (reference value: 0.4%). Type of series: functional.
The subject of series [20] is B16-F1. In words: Induction of apoptosis in mouse B16-F1 cells assessed as late apoptotic cells at 25 ug/ml after 72 hrs by propidium iodide staining-based flow cytometric method (reference value: 1.4%). Type of series: functional.

Broadly, the IC50 is the midpoint of a concentration-inhibition curve. For the compound `C/C=C1/[C@H](O[C@@H]2O[C@H](COC(C)=O)[C@@H](OC(C)=O)[C@H](OC(C)=O)[C@H]2OC(C)=O)OC=C(C(=O)OC)[C@H]1CC(=O)OCCCCCCCCCCCCCCCC`, the IC50 came out at 27 µM in series [1]; 21 µM in series [2]; 17 µM in series [3]; 9.66 µM in series [4]; 3.81 µM in series [5]; 8 µM in [6]. In addition, the figures for the IC50 in series [7] and in series [8] were 7 µM and 34 µM, respectively.

For the compound `C/C=C1/[C@H](O[C@@H]2O[C@H](CO)[C@@H](O)[C@H](O)[C@H]2O)OC=C(C(=O)O)[C@H]1CC(=O)O`, the half-maximal inhibitory concentration (IC50) in series [1], in [2], in [3], in [4], in series [5] and in [6] was > 50 µM each time. Further, the IC50 in series [7] and in series [8] was > 50 µM throughout.

Take `C/C=C1/[C@H](O[C@@H]2O[C@H](CO)[C@@H](O)[C@H](O)[C@H]2O)OC=C(C(=O)OC)[C@H]1CC(=O)OCCc1ccccc1` (stereo in doubt): the half-inhibitory concentration (IC50) in [1] is 28 µM; in series [2] it was 25.3 µM; in [3], 18.5 µM; in series [4], 19.3 µM; in series [5], 11 µM; in series [6], 10.3 µM. In addition, the IC50 in series [7] was found to be 20 µM; in [8] it was 41 µM.

For `C/C=C1/[C@H](O[C@@H]2O[C@H](COC(C)=O)[C@@H](OC(C)=O)[C@H](OC(C)=O)[C@H]2OC(C)=O)OC=C(C(=O)OC)[C@H]1CC(=O)OCCC` (stereo in doubt), the IC50 in [1] is 29 µM; in series [2], 25.7 µM; in series [3], 17.5 µM; in series [4] it was 15 µM; in [5], 6.6 µM; in [6], 10.7 µM. The IC50 in [7] came out at 8.5 µM; in series [8] it was 44 µM.

Consider `C/C=C1/[C@H](O[C@@H]2O[C@H](CO)[C@@H](O)[C@H](O)[C@H]2O)OC=C(C(=O)OC)[C@H]1CC(=O)OCCC1CCCCC1` (stereo in doubt), for which the IC50 in series [1] was found to be 9.33 µM; in series [2], 13.7 µM; in [3], 5.6 µM; in series [4], 5 µM; in [5] it was 2 µM; in series [6], 0.48 µM. For the same compound, the results for the IC50 in series [7] and in series [8] were 0.85 µM and 5.04 µM, respectively. Also, in [9], the Activity is listed as > 30%.

For `C/C=C1/[C@H](O[C@@H]2O[C@H](COC(C)=O)[C@@H](OC(C)=O)[C@H](OC(C)=O)[C@H]2OC(C)=O)OC=C(C(=O)OC)[C@H]1CC(=O)OCCc1ccccc1` (stereo in doubt), the IC50 was found to be 29.3 µM in [1]; 26 µM in series [2]; 21 µM in [3]; 18.7 µM in series [4]; 11.5 µM in series [5]; 10 µM in [6]. Besides, the IC50 in series [7] is 16 µM; in [8], 43 µM.

`C/C=C1/[C@H](O[C@@H]2O[C@H](CO)[C@@H](O)[C@H](O)[C@H]2O)OC=C(C(=O)OC)[C@H]1CC(=O)OCCC(C)C` (stereo in doubt): the IC50 in [1] worked out at 27.7 µM; in series [2], 26.7 µM; in [3] it was 19.5 µM; in series [4] it was 21.3 µM; in series [5] it was 9.02 µM; in [6] it was 9.83 µM. Further, the IC50 in series [7] was 18 µM; in series [8] it was 39.1 µM.

As to `COc1cccc2c1C(=O)c1c(O)c3c(c(O)c1C2=O)C[C@@](O)(C(=O)CO)C[C@@H]3O[C@H]1C[C@H](N)[C@H](O)[C@H](C)O1` [DOXORUBICIN], the IC50 in series [1] was 0.217 µM; in series [3], 0.221 µM; in series [5], 0.202 µM; in [6], 0.017 µM; in series [7] it was 0.018 µM; in series [8], 0.23 µM. The Activity was determined as 0% in series [10]; 4.6% in series [11]; 46.2% in series [12]; 23.4% in series [13]; 1.5% in [14]; 1.1% in series [15]. The Activity in series [16] was 57.5%; in [17], 2%; in series [18], 0.9%; in [19] it was 71.5%; in series [20] it was 8.1%.
